Source: ChEMBL document CHEMBL1240487, “Discovery of a potent, selective, and orally bioavailable pyridinyl-pyrimidine phthalazine aurora kinase inhibitor” (J Med Chem, 2010)
Values after ≈ are worked out from the molar mass of the structure shown. Active and inactive are the calls of the source. The calls are words filed in the database; no cut-off is given here.

Legend:
Aurora kinase B [1] = biological target: T1, Aurora kinase B (Homo sapiens, UniProt Q96GD4); test: Inhibition of aurora B autophosphorylation in human HeLa cells at 1 uM after 3 hrs by Western blotting
T1 sequence (Q96GD4 whole entry): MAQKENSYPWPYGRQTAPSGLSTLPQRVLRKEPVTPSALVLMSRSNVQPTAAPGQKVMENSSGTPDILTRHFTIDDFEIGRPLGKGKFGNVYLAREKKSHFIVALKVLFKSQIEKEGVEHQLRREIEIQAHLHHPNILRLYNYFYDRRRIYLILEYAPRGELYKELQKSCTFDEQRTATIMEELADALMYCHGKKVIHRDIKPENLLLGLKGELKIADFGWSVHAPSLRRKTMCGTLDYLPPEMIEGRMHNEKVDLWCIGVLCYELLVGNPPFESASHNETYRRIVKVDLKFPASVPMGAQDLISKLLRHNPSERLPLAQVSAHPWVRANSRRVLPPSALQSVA

[2] = Aqueous equilibrium solubility of the compound in 0.01N HCL; assay type: physicochemical
[3] = Oral bioavailability in Sprague-Dawley rat at 2 mg/kg; assay type: ADME, organism-based; conditions: in vivo
[4] = Clearance in Sprague-Dawley rat at 0.5 mg/kg, iv and 2 mg/kg, po; assay type: ADME, organism-based; conditions: in vivo
[5] = Intrinsic clearance in rat liver microsomes at 1 uM after up to 40 mins; assay type: ADME, Microsome
Aurora kinase B [6] = biological target: T1, Aurora kinase B; test: Inhibition of Aurora B by HTRF assay
Outline: (§1)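 Enzyme inhibition was run with ATP at its Km for each kinase. Values are averages of at least two determinations.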

[7] = biological target: T2, Aurora kinase A/Targeting protein for Xklp2 (Homo sapiens, UniProt O14965); test: Inhibition of Aurora A/TPX2 (1-43) by HTRF assay; assay type: protein-complex assay
T2 sequence (O14965 whole entry): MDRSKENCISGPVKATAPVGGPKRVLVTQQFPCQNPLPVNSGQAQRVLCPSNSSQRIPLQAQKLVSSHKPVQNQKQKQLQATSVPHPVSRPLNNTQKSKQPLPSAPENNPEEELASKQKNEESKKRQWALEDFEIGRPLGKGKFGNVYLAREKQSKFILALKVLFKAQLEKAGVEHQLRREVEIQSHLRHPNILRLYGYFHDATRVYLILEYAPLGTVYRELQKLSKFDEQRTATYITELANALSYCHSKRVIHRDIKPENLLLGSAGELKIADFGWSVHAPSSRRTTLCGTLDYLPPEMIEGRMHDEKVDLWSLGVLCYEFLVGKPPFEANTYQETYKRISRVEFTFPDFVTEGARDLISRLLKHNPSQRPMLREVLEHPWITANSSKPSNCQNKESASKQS
T2 sequence (Q9ULW0 whole entry): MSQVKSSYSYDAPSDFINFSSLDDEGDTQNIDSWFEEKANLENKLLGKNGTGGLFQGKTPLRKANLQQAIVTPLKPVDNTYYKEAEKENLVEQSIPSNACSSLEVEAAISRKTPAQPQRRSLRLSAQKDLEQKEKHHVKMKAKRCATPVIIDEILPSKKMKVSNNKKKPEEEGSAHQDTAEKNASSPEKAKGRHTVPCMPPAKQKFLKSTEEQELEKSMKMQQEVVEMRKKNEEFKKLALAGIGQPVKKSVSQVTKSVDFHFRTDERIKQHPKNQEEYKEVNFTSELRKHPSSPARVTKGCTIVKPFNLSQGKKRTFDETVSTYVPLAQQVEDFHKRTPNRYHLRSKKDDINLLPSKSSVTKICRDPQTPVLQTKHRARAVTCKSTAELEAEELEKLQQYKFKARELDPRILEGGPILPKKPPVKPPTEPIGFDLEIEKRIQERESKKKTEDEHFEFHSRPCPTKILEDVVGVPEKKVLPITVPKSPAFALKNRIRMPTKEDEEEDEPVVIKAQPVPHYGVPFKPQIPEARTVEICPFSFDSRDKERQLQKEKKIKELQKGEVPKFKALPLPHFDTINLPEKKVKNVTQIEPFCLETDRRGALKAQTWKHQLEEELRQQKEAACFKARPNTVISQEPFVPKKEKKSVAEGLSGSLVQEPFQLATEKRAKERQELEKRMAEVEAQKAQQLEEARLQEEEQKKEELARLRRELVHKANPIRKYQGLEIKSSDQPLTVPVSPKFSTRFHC
Outline: as §1

For CCN(CCCOc1ccc2c(Nc3cc(CC(=O)Nc4cccc(F)c4)[nH]n3)ncnc2c1)CCOP(=O)(O)O, the Activity (Aurora kinase B [1]) was “Active”.
CNc1nccc(-c2cccnc2Oc2ccc(NC(=O)c3cc(F)ccc3Nc3ccccc3)cc2)n1 showed a solubility thermodynamic [2] of 16 µg/mL (≈ 31.6 µM), a bioavailability [3] of less than 1% and a clearance [4] of 14.5 mL/min/kg. The microsomal CLint at 1 µM [5] was 338 µL/min/mg.
Compound CNc1nccc(-c2cccnc2Oc2ccc(Nc3nnc(-c4ccccc4)c4ccccc34)cc2)n1 has an IC50 (Aurora kinase B [6]) of 22 nM, a solubility thermodynamic [2] of 159 µg/mL (≈ 320 µM) and an IC50 [7] of 149 nM.
In the case of CNc1nccc(-c2cccnc2Oc2ccc(NC(=O)c3cccc(Cl)c3)cc2C)n1, the IC50 (Aurora kinase B [6]) is reported as 430 nM and the IC50 [7] is reported as 1550 nM.
Work on CNc1nccc(-c2cccnc2Oc2ccc(NC(=O)c3cccc(Oc4ccccc4)c3)cc2C)n1 yielded an IC50 (Aurora kinase B [6]) of 251 nM and an IC50 [7] of 964 nM.
With CNc1nccc(-c2cccnc2Oc2ccc(NC(=O)c3ccccc3Nc3ccccc3)cc2C)n1 the IC50 (Aurora kinase B [6]) was 17 nM and the IC50 [7] was 62 nM.
Work on CNc1nccc(-c2cccnc2Oc2ccc(NC(=O)c3ccccc3Nc3ccc(F)cc3)cc2)n1 yielded a solubility thermodynamic [2] of 23 µg/mL (≈ 45.4 µM), a clearance [4] of 26.7 mL/min/kg and a microsomal CLint at 1 µM [5] of 467 µL/min/mg.
CNc1nccc(-c2cccnc2Oc2ccc(NC(=O)c3ccccc3Oc3ccccc3)cc2C)n1 showed an IC50 (Aurora kinase B [6]) of 56 nM and an IC50 [7] of 1540 nM.
CNc1nccc(-c2cccnc2Oc2ccc(NC(=O)c3ccc(Cl)cc3)cc2C)n1 gave an IC50 (Aurora kinase B [6]) of 335 nM and an IC50 [7] of 2340 nM.
With CNc1nccc(-c2cccnc2Oc2ccc(NC(=O)c3ccc(Oc4ccccc4)cc3)cc2C)n1 the IC50 (Aurora kinase B [6]) was 542 nM.
With CNc1nccc(-c2cccnc2Oc2ccc(NC(=O)c3ccccc3Cl)cc2C)n1 the IC50 (Aurora kinase B [6]) was greater than 25000 nM and the IC50 [7] was greater than 25000 nM.
Work on CNc1nccc(-c2cccnc2Oc2ccc(NC(=O)c3ccccc3Nc3ccccc3)c(C)c2)n1 yielded an IC50 (Aurora kinase B [6]) of 110 nM and an IC50 [7] greater than 1000 nM.
